Assay results taken from ChEMBL document CHEMBL1137673, “Improved synthesis of seven aromatic Baylis-Hillman adducts (BHA): evaluation against Artemia salina Leach. and Leishmania chagasi” (Eur J Med Chem, 2009).

Key:
[1] = tested on: Leishmania chagasi; experiment: Antileishmanial activity against promastigote form of Leishmania chagasi MCAN/BR/99/JP15 after 72 hrs; assay type: functional, organism-based, MCAN/BR/99/JP
Summary of the method: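 Log-phase promastigotes at 1 × 10^6 parasites/mL were grown at 26 °C in Schneider's Drosophila medium with 20% FBS, with or without a range of adduct concentrations, for 72 h. Glucantime served as the reference drug. Parasites were fixed in isotonic citric acid/NaCl/formalin solution, and growth was counted by light microscopy in a Neubauer chamber. Three independent experiments were run in triplicate.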

[2] = tested on: Artemia salina (organism); experiment: Toxicity in Artemia salina after 24 hrs; assay type: organism-based; conditions: in vivo
Summary of the method: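 Brine shrimp nauplii hatched in filtered sea water over 48 h (lamp drawing hatched shrimps through a partitioned tank), exposed to compound in DMSO/sea water in tubes for 24 h under light. Dead and surviving shrimps counted; LC50 from concentration versus lethality percentage on a probit scale. Sea water plus DMSO served as control.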

[3] = tested on: Leishmania amazonensis; experiment: Antileishmanial activity against Leishmania amazonensis; assay type: functional, organism-based
[4] = Leishmania chagasi, MCAN/BR/99/JP, 72 h, read-out: IC50

Molecule: C=C(C#N)C(O)c1ccc([N+](=O)[O-])cc1 (stereo unspecified)
- IC50 [1, 4]: 37.4 µM
- LC50 at 24 h [2]: 180 µM
- IC50 [3]: 7.9 µM

Molecule: C=C(C#N)C(O)c1cccnc1 (stereo unspecified)
- IC50 [1, 4]: 36.9 µM
- LC50 at 24 h [2]: 555 µM

Molecule: C=C(C#N)C(O)c1ccc(Br)cc1 (stereo unspecified)
- IC50 [1, 4]: 25.2 µM
- LC50 at 24 h [2]: 130 µM

Molecule: C=C(C#N)C(O)c1cccc([N+](=O)[O-])c1 (stereo unspecified)
- IC50 [1, 4]: 34.6 µM
- LC50 at 24 h [2]: 471 µM

Molecule: C=C(C#N)C(O)c1ccccn1 (stereo unspecified)
- IC50 [1, 4]: 32 µM
- LC50 at 24 h [2]: 545 µM

Molecule: C=C(C#N)C(O)c1ccccc1[N+](=O)[O-] (stereo unspecified)
- IC50 [1, 4]: 38.8 µM
- LC50 at 24 h [2]: 430 µM

Molecule: C=C(C#N)C(O)c1ccncc1 (stereo unspecified)
- IC50 [1, 4]: 30.1 µM
- LC50 at 24 h [2]: 443 µM

Molecule: MEGLUMINE ANTIMONATE
- IC50 [1]: 1620.3 µg/mL
